Source: ChEMBL document CHEMBL4406821, “Novel dual inhibitors targeting CDK4 and VEGFR2 synergistically suppressed cancer progression and angiogenesis” (Eur J Med Chem, 2019)
Active and inactive are the calls of the source. No cut-off for these calls is given here.

Legend:
[1] = target: Serine/threonine-protein kinase SIK1 (Homo sapiens) (UniProt P57059); assay: Inhibition of recombinant human SIK (1 to 281 residues) at 1 uM using AMARAASAAALARRR as substrate incubated for 40 mins in presence of [gamma-33P]-ATP by scintillation counting method relative to control
[2] = target: Vascular endothelial growth factor receptor 2 (Homo sapiens, UniProt P35968); assay: Inhibition of VEGFR2 in HUVEC cells assessed as reduction in Src phosphorylation at 20 to 40 nM incubated for 48 hrs by Western blot analysis; assay type: cell-based
Method in brief: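 HUVECs were maintained in 1640 medium with 10% FBS. They were treated with graded concentrations for 48 h, PBS-washed and lysed in RIPA buffer. Immunoblots were probed for total and phospho VEGFR2, STAT3, Akt, Erk1 and Src, each at 1:1000. β-actin served as loading control.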

[3] = target: Insulin-like growth factor 1 receptor (Homo sapiens) (UniProt P08069); assay: Inhibition of recombinant activated human IGF1R (959 to end residues) at 1 uM using KKKSPGEYVNIEFG as substrate incubated for 40 mins in presence of [gamma-33P]-ATP by scintillation counting method relative to control
Method in brief: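 Kinase panel profiling at 1 μM performed by Eurofins KinaseProfiler; percent inhibition reported as mean of two independent experiments.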

[4] = test system: SiHa; assay: Induction of apoptosis in human SiHa cells assessed as increase in late apoptotic cells at 20 to 40 nM incubated for 48 hrs by annexin V FITC and propidium iodide staining based flow cytometry; assay type: functional, cell-based
Method in brief: (§1)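 Annexin V-FITC/PI double staining with flow-cytometric readout. MDA-MB-231, T-47D, SiHa and HeLa cells were treated with graded concentrations for 48 h. MDA-MB-231 and T-47D were grown in DMEM and SiHa in 1640 medium, each with 10% FBS and 1% penicillin/streptomycin at 37°C under 5% CO2. Early- and late-stage apoptotic fractions were scored.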

[5] = target: Serine/threonine-protein kinase PLK3 (Homo sapiens) (UniProt Q9H4B4); assay: Inhibition of recombinant human PLK3 (19 to 301 residues) at 1 uM using casein as substrate incubated for 40 mins in presence of [gamma-33P]-ATP by scintillation counting method relative to control
[6] = test system: Mast/stem cell growth factor receptor Kit (Homo sapiens), P10721 [D816V]; assay: Inhibition of recombinant human cKIT D816V mutant (544 to end residues) at 1 uM using poly(Glu, Tyr) 4:1 as substrate incubated for 40 mins in presence of [gamma-33P]-ATP by scintillation counting method relative to control
Method in brief: (§2)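 Tested at a single 1 uM in an outsourced commercial kinase-profiling panel, read as percent inhibition. Each value is the mean of two independent experiments.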

[7] = VRT (0 to t) in Sprague-Dawley rat at 10 mg/kg, iv by HPLC-MS analysis; assay type: ADME, organism-based; conditions: in vivo
[8] = target: Mitogen-activated protein kinase kinase kinase 10 (Homo sapiens) (UniProt Q02779); assay: Inhibition of recombinant human MLK2 (1 to 449 residues) at 1 uM using myelin basic protein as substrate incubated for 40 mins in presence of [gamma-33P]-ATP by scintillation counting method relative to control
[9] = Toxicity in BALB/c mouse assessed as effect on blood parameter by measuring hematocrit at 40 mg/kg, po administered once two days for 4 times by hematology analyzer; conditions: in vivo
[10] = test system: HeLa; assay: Induction of apoptosis in human HeLa cells assessed as decrease in Rb phosphorylation incubated for 48 hrs by Western blot analysis; assay type: functional, cell-based
Method in brief: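 Cells were treated for 48 h, washed three times with PBS, and lysed in RIPA buffer. Immunoblots used anti-Rb, anti-phospho-Rb, anti-Ki67 and anti-Bcl-2 (each 1:1000), with β-actin as loading control.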

[11] = Toxicity in BALB/c mouse assessed as effect on blood parameter by measuring MCH at 40 mg/kg, po administered once two days for 4 times by hematology analyzer; conditions: in vivo
[12] = target: Dual specificity mitogen-activated protein kinase kinase 7 (Homo sapiens) (UniProt O14733); assay: Inhibition of recombinant human MKK7beta (2 to end residues) at 1 uM using unactive JNK1a1 as substrate incubated for 40 mins in presence of [gamma-33P]-ATP by scintillation counting method relative to control
[13] = target: Protein kinase C iota type (Homo sapiens) (UniProt P41743); assay: Inhibition of recombinant human full length PKCiota at 1 uM using ERMRPRKRQGSVRRRV as substrate incubated for 40 mins in presence of [gamma-33P]-ATP by scintillation counting method relative to control
[14] = test system: Macrophage colony-stimulating factor 1 receptor (Homo sapiens), P07333 [Y969C]; assay: Inhibition of recombinant human FMS Y969C mutant (538 to end residues) at 1 uM using EEEEYEEEEEEYY as substrate incubated for 40 mins in presence of [gamma-33P]-ATP by scintillation counting method relative to control
[15] = target: Serine/threonine-protein kinase SBK1 (Homo sapiens) (UniProt Q52WX2); assay: Inhibition of recombinant human full length SBK1 at 1 uM using KKLRRTLSVA as substrate incubated for 40 mins in presence of [gamma-33P]-ATP by scintillation counting method relative to control
[16] = target: G protein-coupled receptor kinase 5 (Homo sapiens) (UniProt P34947); assay: Inhibition of recombinant human full length GRK5 at 1 uM using casein as substrate incubated for 40 mins in presence of [gamma-33P]-ATP by scintillation counting method relative to control; method in brief: as §2
[17] = Toxicity in NOD/SCID BALB/c mouse xenografted with human SiHa cells assessed as toxic effects in kidney at 40 mg/kg, po administered for 48 hrs by hematoxylin and eosin staining method; assay type: organism-based; conditions: in vivo
[18] = target: Serine/threonine-protein kinase PLK1 (Homo sapiens) (UniProt P53350); assay: Inhibition of recombinant human full length PLK1 at 1 uM using casein as substrate incubated for 40 mins in presence of [gamma-33P]-ATP by scintillation counting method relative to control
[19] = test system: SiHa; assay: Induction of apoptosis in human SiHa cells at 40 nM incubated for 48 hrs by annexin V FITC and propidium iodide staining based flow cytometry; assay type: functional, cell-based; method in brief: as §1
[20] = test system: SiHa; assay: Induction of cell cycle arrest in human SiHa cells assessed as accumulation in G2/M phase at 80 nM incubated for 36 hrs by propidium iodide staining based flow cytometry; assay type: functional
Method in brief: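 Cells were treated with graded concentrations for 36 h, then fixed overnight in 70% ice-cold ethanol at 4°C and resuspended in PBS. Staining used 50 µg/ml PI plus 5 µg/ml RNase at 37°C for 30 min. DNA content was analysed by FACS to give G0/G1, S and G2/M fractions.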

[21] = test system: T47D; assay: Induction of apoptosis in human T47D cells at 40 nM incubated for 48 hrs by annexin V FITC and propidium iodide staining based flow cytometry; assay type: functional, cell-based; method in brief: as §1

Chain of G protein-coupled receptor kinase 5 (Homo sapiens) (P34947 whole entry, looked up): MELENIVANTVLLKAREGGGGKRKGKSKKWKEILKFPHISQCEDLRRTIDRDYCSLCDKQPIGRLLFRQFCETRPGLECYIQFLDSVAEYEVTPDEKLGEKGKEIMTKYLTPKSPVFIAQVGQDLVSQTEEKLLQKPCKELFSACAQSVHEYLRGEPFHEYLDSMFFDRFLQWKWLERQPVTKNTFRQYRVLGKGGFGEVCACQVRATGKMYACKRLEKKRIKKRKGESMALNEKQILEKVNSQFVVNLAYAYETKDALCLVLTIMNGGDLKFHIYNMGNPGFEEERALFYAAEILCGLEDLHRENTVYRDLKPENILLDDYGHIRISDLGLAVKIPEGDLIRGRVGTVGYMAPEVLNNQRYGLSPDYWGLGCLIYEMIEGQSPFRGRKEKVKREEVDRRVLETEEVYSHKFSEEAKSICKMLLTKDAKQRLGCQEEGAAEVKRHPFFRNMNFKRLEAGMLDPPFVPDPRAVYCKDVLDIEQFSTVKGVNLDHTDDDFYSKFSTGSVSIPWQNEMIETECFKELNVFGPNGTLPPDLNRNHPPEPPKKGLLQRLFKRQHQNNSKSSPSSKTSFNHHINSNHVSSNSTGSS
Chain of Serine/threonine-protein kinase PLK3 (Homo sapiens) (Q9H4B4 whole entry, looked up, the tested form may be a part): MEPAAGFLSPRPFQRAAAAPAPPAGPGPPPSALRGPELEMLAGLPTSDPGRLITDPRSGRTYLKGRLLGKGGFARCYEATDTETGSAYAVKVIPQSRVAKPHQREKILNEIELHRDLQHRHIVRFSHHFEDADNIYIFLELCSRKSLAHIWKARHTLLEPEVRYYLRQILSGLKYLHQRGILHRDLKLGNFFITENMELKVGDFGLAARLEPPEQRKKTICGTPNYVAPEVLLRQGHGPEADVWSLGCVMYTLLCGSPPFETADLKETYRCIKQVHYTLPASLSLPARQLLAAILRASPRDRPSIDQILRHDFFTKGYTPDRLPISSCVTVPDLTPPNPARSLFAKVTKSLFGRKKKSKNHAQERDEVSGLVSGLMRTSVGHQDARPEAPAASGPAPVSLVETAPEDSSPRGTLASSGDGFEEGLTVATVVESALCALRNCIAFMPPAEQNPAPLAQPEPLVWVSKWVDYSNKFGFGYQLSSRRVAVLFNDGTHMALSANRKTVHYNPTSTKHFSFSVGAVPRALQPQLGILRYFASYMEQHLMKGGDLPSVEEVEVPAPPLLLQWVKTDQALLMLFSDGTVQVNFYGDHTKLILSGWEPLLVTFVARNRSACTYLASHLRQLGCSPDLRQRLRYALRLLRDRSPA
Chain of Dual specificity mitogen-activated protein kinase kinase 7 (Homo sapiens) (O14733 whole entry): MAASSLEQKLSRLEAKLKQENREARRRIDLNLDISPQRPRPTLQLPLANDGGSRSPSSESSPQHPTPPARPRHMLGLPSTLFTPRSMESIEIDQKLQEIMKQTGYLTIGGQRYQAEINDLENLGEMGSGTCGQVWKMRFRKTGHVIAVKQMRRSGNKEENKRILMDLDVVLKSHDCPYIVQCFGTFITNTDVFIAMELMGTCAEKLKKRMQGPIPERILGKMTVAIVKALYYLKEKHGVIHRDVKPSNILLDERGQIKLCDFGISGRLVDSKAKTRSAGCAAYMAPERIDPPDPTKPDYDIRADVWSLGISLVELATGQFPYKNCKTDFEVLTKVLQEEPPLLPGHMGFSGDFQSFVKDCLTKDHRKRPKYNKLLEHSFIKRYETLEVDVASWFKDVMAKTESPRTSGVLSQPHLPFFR
Chain of Vascular endothelial growth factor receptor 2 (P35968 whole entry): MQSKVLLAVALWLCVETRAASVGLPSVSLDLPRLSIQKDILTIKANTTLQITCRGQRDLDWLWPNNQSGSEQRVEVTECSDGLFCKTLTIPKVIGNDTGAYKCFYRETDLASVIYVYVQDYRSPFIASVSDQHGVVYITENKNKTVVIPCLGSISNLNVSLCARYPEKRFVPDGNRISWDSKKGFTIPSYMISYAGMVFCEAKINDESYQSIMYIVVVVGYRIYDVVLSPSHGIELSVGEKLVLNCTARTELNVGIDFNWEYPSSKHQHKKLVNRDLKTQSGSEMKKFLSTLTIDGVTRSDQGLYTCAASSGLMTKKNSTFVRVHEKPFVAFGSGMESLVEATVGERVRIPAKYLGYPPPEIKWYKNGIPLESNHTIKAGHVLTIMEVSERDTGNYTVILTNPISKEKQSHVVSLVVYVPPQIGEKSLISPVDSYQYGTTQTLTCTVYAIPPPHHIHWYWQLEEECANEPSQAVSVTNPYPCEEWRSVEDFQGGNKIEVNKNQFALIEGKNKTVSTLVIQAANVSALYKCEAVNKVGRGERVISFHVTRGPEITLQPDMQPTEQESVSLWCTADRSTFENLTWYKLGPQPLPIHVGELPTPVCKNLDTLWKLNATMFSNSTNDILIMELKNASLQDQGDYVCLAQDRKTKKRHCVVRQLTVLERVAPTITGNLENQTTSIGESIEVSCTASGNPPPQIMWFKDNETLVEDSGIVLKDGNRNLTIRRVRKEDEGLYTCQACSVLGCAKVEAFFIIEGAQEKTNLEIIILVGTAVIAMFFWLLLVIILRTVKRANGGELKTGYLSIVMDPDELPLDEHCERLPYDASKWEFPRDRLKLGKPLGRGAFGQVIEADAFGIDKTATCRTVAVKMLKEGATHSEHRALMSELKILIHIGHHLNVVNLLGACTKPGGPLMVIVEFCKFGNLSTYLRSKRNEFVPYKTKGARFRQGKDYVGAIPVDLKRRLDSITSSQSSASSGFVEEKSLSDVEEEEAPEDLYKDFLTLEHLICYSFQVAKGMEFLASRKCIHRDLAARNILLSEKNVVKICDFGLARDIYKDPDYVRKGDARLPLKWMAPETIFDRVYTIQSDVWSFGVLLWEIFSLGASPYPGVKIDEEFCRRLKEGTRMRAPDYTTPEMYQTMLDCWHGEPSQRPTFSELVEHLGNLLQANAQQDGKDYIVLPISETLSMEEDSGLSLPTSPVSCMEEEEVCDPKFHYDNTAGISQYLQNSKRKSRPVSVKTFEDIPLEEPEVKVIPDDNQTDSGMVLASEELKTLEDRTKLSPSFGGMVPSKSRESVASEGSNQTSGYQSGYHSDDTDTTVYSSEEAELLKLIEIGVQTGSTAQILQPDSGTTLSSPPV
Chain of Serine/threonine-protein kinase SBK1 (Homo sapiens) (Q52WX2 whole entry): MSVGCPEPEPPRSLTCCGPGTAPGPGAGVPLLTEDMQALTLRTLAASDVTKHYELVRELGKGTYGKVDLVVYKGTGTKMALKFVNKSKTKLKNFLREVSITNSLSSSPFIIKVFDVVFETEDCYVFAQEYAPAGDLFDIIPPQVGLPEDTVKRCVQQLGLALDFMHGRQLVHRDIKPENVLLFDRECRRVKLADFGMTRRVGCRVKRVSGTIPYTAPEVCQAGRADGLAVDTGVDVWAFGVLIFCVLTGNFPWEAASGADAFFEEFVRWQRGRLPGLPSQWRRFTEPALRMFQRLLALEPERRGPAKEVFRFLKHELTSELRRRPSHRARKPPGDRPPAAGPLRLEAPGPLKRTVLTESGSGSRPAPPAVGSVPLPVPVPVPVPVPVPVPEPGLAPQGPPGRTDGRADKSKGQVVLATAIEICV
Chain of Mast/stem cell growth factor receptor Kit (Homo sapiens), P10721 [D816V] (P10721 whole entry D816V): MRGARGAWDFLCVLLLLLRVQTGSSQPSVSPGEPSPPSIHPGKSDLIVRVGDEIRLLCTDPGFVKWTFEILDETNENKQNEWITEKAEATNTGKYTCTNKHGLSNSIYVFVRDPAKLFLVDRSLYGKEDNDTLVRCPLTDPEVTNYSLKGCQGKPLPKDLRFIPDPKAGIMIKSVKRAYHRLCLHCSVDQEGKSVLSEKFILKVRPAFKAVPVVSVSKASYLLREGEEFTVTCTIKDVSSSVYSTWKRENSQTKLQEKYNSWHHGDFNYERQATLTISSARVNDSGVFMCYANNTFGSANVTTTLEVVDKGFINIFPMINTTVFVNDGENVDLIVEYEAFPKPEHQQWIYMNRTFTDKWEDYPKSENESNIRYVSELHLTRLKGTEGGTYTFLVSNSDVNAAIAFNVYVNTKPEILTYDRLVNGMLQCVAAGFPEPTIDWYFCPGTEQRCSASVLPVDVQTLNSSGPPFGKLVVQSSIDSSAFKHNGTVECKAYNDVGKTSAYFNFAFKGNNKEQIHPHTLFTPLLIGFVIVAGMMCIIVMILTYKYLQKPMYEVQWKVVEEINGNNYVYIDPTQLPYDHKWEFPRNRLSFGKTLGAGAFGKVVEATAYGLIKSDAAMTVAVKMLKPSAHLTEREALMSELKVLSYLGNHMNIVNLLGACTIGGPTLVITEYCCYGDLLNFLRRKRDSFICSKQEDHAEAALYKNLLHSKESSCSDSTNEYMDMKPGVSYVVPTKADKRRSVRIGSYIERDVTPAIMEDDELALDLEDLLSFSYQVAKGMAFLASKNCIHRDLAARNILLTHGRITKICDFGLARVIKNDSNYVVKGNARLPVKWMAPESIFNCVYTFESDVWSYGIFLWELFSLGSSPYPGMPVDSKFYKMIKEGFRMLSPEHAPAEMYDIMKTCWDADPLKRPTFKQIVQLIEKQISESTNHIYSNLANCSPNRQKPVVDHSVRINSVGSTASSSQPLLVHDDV
Chain of Serine/threonine-protein kinase PLK1 (Homo sapiens) (P53350 whole entry): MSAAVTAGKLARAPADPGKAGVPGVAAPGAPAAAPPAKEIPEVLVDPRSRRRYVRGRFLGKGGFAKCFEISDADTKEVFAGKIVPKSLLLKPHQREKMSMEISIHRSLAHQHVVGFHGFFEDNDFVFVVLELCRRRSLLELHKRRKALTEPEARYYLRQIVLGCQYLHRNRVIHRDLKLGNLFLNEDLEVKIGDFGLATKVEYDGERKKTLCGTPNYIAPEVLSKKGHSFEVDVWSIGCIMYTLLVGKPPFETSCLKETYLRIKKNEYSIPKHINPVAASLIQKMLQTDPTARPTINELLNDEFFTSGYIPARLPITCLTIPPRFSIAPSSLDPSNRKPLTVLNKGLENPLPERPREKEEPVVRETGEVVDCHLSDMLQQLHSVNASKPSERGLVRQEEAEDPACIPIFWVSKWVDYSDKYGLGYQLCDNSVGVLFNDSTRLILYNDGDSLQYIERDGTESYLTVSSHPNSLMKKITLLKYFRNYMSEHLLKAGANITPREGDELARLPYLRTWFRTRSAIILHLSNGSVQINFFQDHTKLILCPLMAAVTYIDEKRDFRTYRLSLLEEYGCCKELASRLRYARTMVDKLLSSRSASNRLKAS

Cc1ccc(NC(=O)C2(C(=O)Nc3ccc(Nc4ncc(F)c(-c5cc(F)c6nc(C)n(C(C)C)c6c5)n4)cc3)CC2)cc1
inhibition [1]: 21% | inhibition [2]: Active | inhibition [3]: 37% | Activity [4]: Active | inhibition [5]: 36% | inhibition [6]: 0% | VRT(t) [7]: 2 h | inhibition [8]: 2% | Activity [9]: Non-Toxic | Activity [10]: Dose-dependent effect | Activity [11]: Non-Toxic | inhibition [12]: 13% | inhibition [13]: 5% | inhibition [14]: 73% | inhibition [15]: 13% | inhibition [16]: 0% | Activity [17]: Non-Toxic | inhibition [18]: 23%

COc1cc2nccc(Oc3ccc(NC(=O)C4(C(=O)Nc5ccc(F)cc5)CC4)cc3)c2cc1OC [CABOZANTINIB]
Activity [19]: Active | Activity [20]: Active | Activity [21]: Active
